In data set [1] the test system is Human immunodeficiency virus 1. The data set is described as follows: Antiviral activity against HIV1 3B replication in human MT2 cells exposed to light assessed as inhibition of p24 production after 4 days by ELISA. The following applies: Human immunodeficiency virus 1, 3B, MT2, 96 h. On the technique in general: In an ELISA, binding on a coated surface is turned into a signal by an enzyme label.

A further data set deals with MT2. The data set is described as follows: Cytotoxicity against human MT2 cells after 4 days by XTT assay. The data set is classed as cell-based. The following applies: mt2, 96 h. Put shortly: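 Graded compound concentrations mixed with equal volume of MT-2 cells (5×10^5/mL), 37 °C for 4 days. XTT (1 mg/mL) with 0.02 μM phenazine methosulphate added, absorbance at 450 nm read after 4 h; CC50 calculated with CalcuSyn.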
On the technique in general: Formazan colour is commonly taken as a measure of viable cells.

Data set [2] has as its system Human immunodeficiency virus 1. The data set is described as follows: Antiviral activity against HIV1 3B replication in human MT2 cells under dark condition assessed as inhibition of p24 production after 4 days by ELISA. The following applies: Human immunodeficiency virus 1, 3B, MT2, 96 h.
The nature of data set [3]: Selectivity index, ratio of CC50 for human MT2 cells to EC50 for HIV1 3B replication in human MT2 cells exposed to light. The data set is classed as toxicity, cell-based. The following applies: read-out: Ratio CC50/EC50.
Data set [4] relates to Human immunodeficiency virus 1. The data set is described as follows: Antiviral activity against HIV1 isolate 94UG103 replication in human PBMC assessed as inhibition of p24 production after 7 days by ELISA. Particulars: Human immunodeficiency virus 1, isolate 94UG103, 168 h.

The results in this text go back to ChEMBL document CHEMBL1155226, “Design, synthesis, and structure-activity relationship of a novel series of 2-aryl 5-(4-oxo-3-phenethyl-2-thioxothiazolidinylidenemethyl)furans as HIV-1 entry inhibitors” (J Med Chem, 2009).

A word on the pEC50: it is −log10 of the EC50, conventionally taken in molar units. A word on the CC50: it is the concentration giving 50% cytotoxicity. The low end stands for harm at low concentration, the high end for better tolerance by the cells.

pEC50: −log10 of the molar value.

With `O=C(O)c1cncc(-c2ccc(/C=C3\SC(=S)N(CCc4ccccc4)C3=O)o2)c1`, the pEC50 in data set [1] is 7.38; in data set [2], 7.15; in data set [4], 6.35. This compound came in with a CC50 in the data set on MT2 of 38.4 µM. The selectivity ratio in data set [3] worked out at 915.
`O=C(O)c1cc(-c2ccc(/C=C3\SC(=S)N(CCc4ccccc4)C3=O)o2)cnc1Cl`: the pEC50 in data set [1] was 6.63; in data set [2], 6.00; in data set [4], 6.22. The compound also returned a CC50 in the data set with MT2 of 38.4 µM. In data set [3], the selectivity ratio was found to be 165.
In the case of `Cc1c(C(=O)O)cncc1-c1ccc(/C=C2\SC(=S)N(CCc3ccccc3)C2=O)o1`, the results for the pEC50 in data set [1], in data set [2] and in data set [4] were 6.41, 6.27 and 5.39, respectively. The compound further showed a CC50 with MT2 of 78.9 µM. For the same compound, the selectivity ratio in data set [3] stood at 202.
For `O=C(O)c1cc(-c2ccc(/C=C3\SC(=S)N(CCc4ccccc4)C3=O)o2)ccc1F` the same measures were 7.15, 6.54, 6.61, 27 µM and 380.
On to `O=C(O)c1cc(-c2ccc(/C=C3\SC(=S)N(CCc4ccccc4)C3=O)o2)ccc1Br`, for which the pEC50 in data set [1] is 6.50; in data set [2], 6.80; in data set [4] it was 6.78. In the data set with MT2, this compound showed a CC50 of 3.29 µM. Also, the selectivity ratio in data set [3] stood at 10.
For `O=C(O)c1cc(-c2ccc(/C=C3\SC(=S)N(CCc4ccccc4)C3=O)o2)ccc1O` the same measures were 5.89, 6.58, 5.58, 14.8 µM and 12.
The corresponding values for `O=C(O)c1cc(-c2ccc(/C=C3\SC(=S)N(CCc4ccccc4)C3=O)o2)ccc1Cl` are 7.29, 7.77, 7.14, 16.8 µM and 330.
Regarding `O=C(O)c1cccc(-c2ccc(/C=C3\SC(=S)N(CCc4ccccc4)C3=O)o2)c1F`, the pEC50 in data set [1] is 7.03; in data set [2], 7.23; in data set [4] it was 6.10. The same compound registered a CC50 with MT2 of 78.3 µM. Further, the selectivity ratio in data set [3] worked out at 835.
Regarding `CCc1ccc(-c2ccc(/C=C3\SC(=S)N(CCc4ccccc4)C3=O)o2)cc1C(=O)O`, the pEC50 was 7.09 in data set [1], 7.52 in data set [2] and 6.75 in data set [4]. In the data set with MT2, this compound came in with a CC50 of 17.4 µM. In addition, the selectivity ratio in data set [3] was determined as 215.
With `O=C(O)c1cccc(-c2ccc(/C=C3\SC(=S)N(CCc4ccccc4)C3=O)o2)c1`, the pEC50 was 7.36 in data set [1], 7.01 in data set [2] and 7.13 in data set [4]. In the data set on MT2, this compound returned a CC50 of 19.4 µM. Moreover, the selectivity ratio in data set [3] was determined as 440.
Consider `O=C(O)c1cc(-c2ccc(/C=C3\SC(=S)N(CCc4ccccc4)C3=O)o2)cnc1Br`, for which the pEC50 in data set [1] was 6.57; in data set [2] it was 6.64; in data set [4] it was 6.45. The same compound showed a CC50 with MT2 of 5.53 µM. Besides, in data set [3], the selectivity ratio worked out at 40.
For the compound `COc1ccc(-c2ccc(/C=C3\SC(=S)N(CCc4ccccc4)C3=O)o2)cc1C(=O)O`, the pEC50 was 5.89 in data set [1], 6.58 in data set [2] and 5.65 in data set [4]. The CC50 with MT2 was found to be 28.7 µM. In data set [3], the selectivity ratio amounted to 22.
Turning to `Cc1ccc(-c2ccc(/C=C3\SC(=S)N(CCc4ccccc4)C3=O)o2)cc1C(=O)O`, the pEC50 is 7.00 in data set [1], 7.51 in data set [2] and 7.15 in data set [4]. For the same compound, in the data set with MT2, the midpoint of cytotoxicity, the CC50, lay at 42.1 µM. In data set [3], the selectivity ratio came out at 426.
As to `Cc1c(C(=O)O)cccc1-c1ccc(/C=C2\SC(=S)N(CCc3ccccc3)C2=O)o1`, the negative-log EC50 (pEC50) was 7.37 in data set [1], 7.04 in data set [2] and 6.19 in data set [4]. The compound further showed a half-maximal cytotoxic concentration (CC50) in the data set on MT2 of 26.8 µM. Further, the selectivity ratio in data set [3] was determined as 624.
The corresponding values for `O=C(O)c1cccc(-c2ccc(/C=C3\SC(=S)N(CCc4ccccc4)C3=O)o2)c1Cl` are 7.19, 7.11, 7.48, 6.73 µM and 105.
